Experimental data taken from PMC6571060 (Cancer research, 2019).
“Also recorded” adds a separate entry of the source.

Columns and labels:
PH domain of Cnk1 [1] = target: T1, PH domain of Cnk1 (Homo sapiens, UniProt Q969H4); assay: SPR binding to the Gst-tagged PH domain of Cnk1; conditions: read-out: Cnk1 binding Kd, SPR spectroscopy
T1 sequence (Q969H4 403-502 limits assumed): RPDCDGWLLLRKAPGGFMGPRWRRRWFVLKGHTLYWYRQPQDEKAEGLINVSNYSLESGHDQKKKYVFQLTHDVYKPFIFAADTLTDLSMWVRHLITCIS
Procedure, shortened: (§1)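 The Cnk1 PH domain was expressed with an N-terminal glutathione S-transferase fusion and captured on a CM5 chip with a Gst capture kit. Compound binding or PtdIns(3,4,5)P₃ displacement was run by SPR on a Biacore T200.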

wt-KRas NSCLC cells = assay: 3D growth inhibition; assay type: cell-based
Procedure, shortened: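 NSCLC lines were tested for mycoplasma and authenticated before study and every 2 months in culture. Anchorage-independent growth was measured in soft agarose using a modified 96-well method, with test compound present. IC50 values were derived for 3D growth inhibition.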

mut-KRas NSCLC cells = assay: 3D growth inhibition; assay type: cell-based; conditions: read-out: Growth inhibition IC50 mut-Ras; mean IC50, 3D growth; H2122, Calu1, H2009, H441, H358, H1573, H23, H1373, A549, H1944, H647
[2] = Pharmacokinetics in mice after intraperitoneal administration; assay type: in vivo; conditions: 10 mg/kg
wt-KRas NSCLC cell lines = assay: 2D growth on plastic of NSCLC cell line panel; assay type: cell-based; conditions: 72 hr
[3] = target: T2, Cnk1 and mut-KRas co-localization in HEK293 cells (Homo sapiens, UniProt Q969H4); assay: Confocal microscopy / FLIM of Cnk1-GFP and mut; assay type: cell-based
T2 sequence (Q969H4 1-720): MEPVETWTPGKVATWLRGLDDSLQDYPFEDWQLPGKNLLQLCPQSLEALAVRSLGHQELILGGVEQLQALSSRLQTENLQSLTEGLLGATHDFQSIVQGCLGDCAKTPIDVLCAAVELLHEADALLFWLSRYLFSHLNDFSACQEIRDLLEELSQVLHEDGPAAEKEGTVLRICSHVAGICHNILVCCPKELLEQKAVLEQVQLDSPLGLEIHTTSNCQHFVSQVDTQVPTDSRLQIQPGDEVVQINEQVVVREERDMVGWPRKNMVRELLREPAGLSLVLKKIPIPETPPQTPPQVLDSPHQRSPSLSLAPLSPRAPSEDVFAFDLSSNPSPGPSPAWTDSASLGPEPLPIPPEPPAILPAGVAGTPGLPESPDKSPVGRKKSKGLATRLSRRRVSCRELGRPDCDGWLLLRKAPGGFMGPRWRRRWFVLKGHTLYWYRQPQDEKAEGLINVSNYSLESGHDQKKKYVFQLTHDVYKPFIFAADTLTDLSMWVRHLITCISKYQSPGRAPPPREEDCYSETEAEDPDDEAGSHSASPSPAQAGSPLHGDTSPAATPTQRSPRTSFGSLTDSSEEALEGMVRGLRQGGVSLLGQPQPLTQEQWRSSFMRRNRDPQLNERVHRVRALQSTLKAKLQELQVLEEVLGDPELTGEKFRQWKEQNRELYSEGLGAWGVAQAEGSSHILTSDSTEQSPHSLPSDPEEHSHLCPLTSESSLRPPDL
Procedure, shortened: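 HEK293 cells co-expressed Cnk1-GFP and mut(G12D)-KRas-RFP and were incubated 1 hr with 50 μM test compound. Confocal laser scanning microscopy assessed membrane co-localization. FLIM average fluorescence lifetime was taken from co-localization images, with lifetime shortening from FRET indicating direct Cnk1–KRas interaction.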

[4] = test system: PH domains of Pdpk1, Btk, Akt1, and Plekha7; assay: SPR binding selectivity against other PH domains
PH domain of Cnk1 [5] = target: T1, PH domain of Cnk1; assay: SPR displacement of PtdIns; assay type: binding; conditions: 50 μM
Procedure, shortened: as §1

[6] = test system: mut-KRas(G12S) A549 xenograft; assay: Antitumor activity, A549 xenograft; assay type: in vivo, NOD-SCID mice; conditions: 200 mg/kg ip daily for up to 20 days
Procedure, shortened: (§2)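 About 10⁷ log-phase NSCLC cells in 0.2 mL PBS were injected subcutaneously into the flank of female NOD-SCID mice, 10 per group. Daily 200 mg/kg ip dosing began at tumor volumes of 50–150 mm³, for 20 days (A549, H441) or 21 days (H1975). Caliper volumes were taken twice weekly and body weight weekly. P values were computed at end of dosing.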

[7] = test system: mut-KRasG12V H441 xenograft; assay: Antitumor activity, H441 xenograft; assay type: in vivo, NOD-SCID mice; conditions: 200 mg/kg ip daily for up to 20 days
Procedure, shortened: as §2

[8] = test system: wt-KRas H1975 NSCLC xenograft; assay: Antitumor activity, H1975 xenograft; assay type: in vivo, NOD-SCID mice; conditions: 200 mg/kg ip daily for 21 days
Procedure, shortened: as §2

[9] = Mouse body weight during treatment; assay type: in vivo, NOD-SCID mice; conditions: PHT-7.3 treatment, 200 mg/kg ip daily
Procedure, shortened: as §2

mut-KRas cells = assay: Cell proliferation in a small group of mut-KRas cells; assay type: cell-based
Procedure, shortened: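 Cells were exposed to test compound for 72 hr. Growth was then read by XTT cell viability assay.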

Cell migration = assay: Cell migration; assay type: cell-based
RalB and Rho activation = assay: Western blot / GTP activation of downstream K-Ras signaling in mut-KRAS cells; assay type: cell-based; conditions: panel of mut-KRAS cells, 24 hr
Procedure, shortened: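 Mut-KRas NSCLC cells were exposed 24 hr to 25 μM test compound; A549 received a concentration range. Western blots used rabbit monoclonal phospho- and total-protein antibodies. RalA, RalB, Rho and Ras GTP levels were measured with activation kits per manufacturer instructions.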

[10] = test system: p-Egfr, activated RalB and Rho in A549 NSCLC tumor xenografts; assay: Western blot / GTP activation of downstream signaling in A549 tumor xenografts; assay type: in vivo, mice; conditions: 200 mg/kg ip
Procedure, shortened: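 A549 xenograft tumors were sampled at 4 and 24 hr after a single 200 mg/kg ip dose, and 4 hr after the last dose of 6 days' daily dosing, 4 mice per time point. Blots probed phospho-Egfr Tyr1068 and other signaling proteins. RalA/B, Rho and total Ras GTP were measured by activation kits.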

- Kd (PH domain of Cnk1 [1]): 4.7 µM
- Pharmacokinetics Cl [2]: 133 mL·min/kg
- Pharmacokinetics t½β [2]: 260 min
- Co-localization of Cnk1 and mut-KRas at the cell plasma membrane ([3]; confocal microscopy, HEK293 cells, 50 μM, 1 hr): blocked the co-localization
- Binding to PH domain of Cnk1 compared to PH domains of Pdpk1, Btk, Akt1, and Plekha7 [4]: selective binding
Structure (SMILES): Cc1ccc(-c2csc(Cn3nc(CC4OCCCO4)c4ccccc4c3=O)n2)cc1 [PHT-7.3]
- IC50 (wt-KRas NSCLC cells; read-out: Growth inhibition IC50 wt-KRas, mean IC50, 3D growth, H266, H1299, H1975, H3255, H1437, H2023): 69 µM
- 3D anchorage independent growth of wt-KRas cells (wt-KRas NSCLC cells; soft agarose, except H1437 and H2023): still not inhibited
- IC50 (mut-KRas NSCLC cells): 19 µM
- 2D growth of wt-KRas NSCLC cell lines (wt-KRas NSCLC cell lines): not inhibited except for two lines H1437 and H2023
- Binding of Cnk1 to mut-KRAS by FLIM lifetime ([3]; FLIM lifetime plots, compound-treated cells): inhibited the binding of Cnk1 to mut-KRAS; also recorded: inhibited Cnk1 interaction with mut-KRAS
- Displacement of PtdIns(3,4,5)P3 binding to the PH domain of Cnk1 (PH domain of Cnk1 [5]): displaced; also recorded: displacement of PtdIns([3],[4],[5])P3 binding
- Antitumor activity, A549 xenograft [6]: cytostatic antitumor activity
- Antitumor activity, H441 xenograft [7]: cytostatic antitumor activity
- Antitumor activity, H1975 xenograft [8]: not in the wt-KRas H1975 NSCLC xenograft
- Body weight [9]: no loss of body weight
- Cell proliferation, small group of mut-KRas cells (mut-KRas cells): inhibit cell proliferation
- Cell migration (Cell migration): inhibited
- RalB and Rho activation in mut-KRAS cells (RalB and Rho activation): decreased RalB and Rho activation
- Activated RalB and Rho signaling in tumor xenografts [10]: down-regulation of activated RalB and Rho signaling
- p-Egfr level in tumor xenografts [10]: increased levels of p-Egfr
